Assay results reported in ChEMBL document CHEMBL1240443, “A study of cytotoxicity of novel chlorokojic acid derivatives with their antimicrobial and antiviral activities” (Eur J Med Chem, 2010).
Values after ≈ are worked out from the molar mass of the structure shown.

What was measured:
Klebsiella pneumoniae [1] = assay: Antimicrobial activity against Klebsiella pneumoniae RSKK 574 by spectrophotometry; type: functional
Summary of the method: (§1)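 Broth microdilution in Mueller–Hinton broth. Two-fold dilutions from 256 to 0.125 µg/mL. Inoculum 10^5 c.f.u./mL, diluted from a McFarland 0.5 culture. Incubated at 35 °C for 24 h and 48 h in a humid chamber, triplicate.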

Enterococcus faecalis [2] = assay: Antimicrobial activity against Enterococcus faecalis ATCC 29212 by spectrophotometry; type: functional; summary of the method: as §1
Proteus mirabilis [3] = assay: Antimicrobial activity against extended spectrum beta lactamase expressing Proteus mirabilis by spectrophotometry; type: functional; summary of the method: as §1
Bacillus subtilis [4] = assay: Antimicrobial activity against Bacillus subtilis ATCC 6633 by spectrophotometry; type: functional; summary of the method: as §1
[5] = Cytotoxicity against MDBK cells after 48 hrs; type: cell-based, Bos taurus; settings: cattle
Klebsiella pneumoniae [6] = assay: Antimicrobial activity against extended spectrum beta lactamase expressing Klebsiella pneumoniae by spectrophotometry; type: functional; summary of the method: as §1
Pseudomonas aeruginosa [7] = assay: microbe, parasite or virus in culture; settings: ATCC 10145
Acinetobacter baumannii [8] = assay: Antimicrobial activity against Acinetobacter baumannii RSKK 02026 by spectrophotometry; type: functional; summary of the method: as §1
Human respirovirus 3 = assay: Antiviral activity against parainfluenza-3 virus infected in Vero cells assessed as reduction of virus-induced cytopathic effect; type: functional
Summary of the method: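 Vero cells grown in EMEM with 10% fetal calf serum. Two-fold dilutions from 51.2 to 0.012 µg/mL, with PI-3 added at its TCID50-based titre, held 2 h at 37 °C in 5% CO2. CPE scored by microscope against untreated controls, giving the CPE-inhibitory concentration range.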

Escherichia coli [9] = assay: Antimicrobial activity against extended spectrum beta lactamase expressing Escherichia coli by spectrophotometry; type: functional; summary of the method: as §1
Enterococcus faecalis [10] = assay: Antimicrobial activity against cephalosporin-resistant Enterococcus faecalis by spectrophotometry; type: functional; summary of the method: as §1
[11] = Cytotoxicity against african green monkey Vero cells after 48 hrs; type: cell-based; settings: chlorocebus sabaeus
Summary of the method: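 Confluent cell monolayers exposed to two-fold (Log2) dilutions of each sample (51.2–0.012 µg/mL) in EMEM, 5% CO2, 37 °C, 48 h. Scored by light microscopy against untreated cultures; rows damaging all cells counted toxic. Maximum non-toxic concentration (MNTC, µg/mL) taken as highest concentration leaving cells unaffected. Vero grown in EMEM/10% fetal calf serum with streptomycin/penicillin.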

Candida albicans = assay: Antifungal activity against Candida albicans ATCC 10231 by spectrophotometry; type: functional
Summary of the method: (§2)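 Yeast broth microdilution in RPMI-1640 with L-glutamine, buffered to pH 7 with MOPS. Inoculum 10^5 c.f.u./mL, prepared by the spectrophotometric method. Two-fold dilutions from 256 to 0.125 µg/mL. Incubated at 35 °C for 24 h and 48 h in a humid chamber, triplicate.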

Bacillus subtilis [12] = assay: Antimicrobial activity against ceftriaxone-resistant Bacillus subtilis by spectrophotometry; type: functional; summary of the method: as §1
Acinetobacter baumannii [13] = assay: Antimicrobial activity against cephalosporin-resistant Acinetobacter baumannii by spectrophotometry; type: functional; summary of the method: as §1
Candida parapsilosis = assay: Antifungal activity against Candida parapsilosis ATCC 22019 by spectrophotometry; type: functional; settings: Lodderomyces parapsilosis; summary of the method: as §2
Proteus mirabilis [14] = assay: Antimicrobial activity against Proteus mirabilis ATCC 7002 by spectrophotometry; type: functional; summary of the method: as §1
Staphylococcus aureus = assay: Antimicrobial activity against methicillin-resistant Staphylococcus aureus by spectrophotometry; type: functional; summary of the method: as §1
Pseudomonas aeruginosa [15] = assay: Antimicrobial activity against trimethoprim-sulfamethoxazole and tazobactum-induced Pseudomonas aeruginosa by spectrophotometry; type: functional; summary of the method: as §1
Escherichia coli [16] = assay: Antimicrobial activity against Escherichia coli ATCC 35218 by spectrophotometry; type: functional; summary of the method: as §1

Molecule | MIC (Klebsiella pneumoniae [1]) [µg/mL] | MIC (Enterococcus faecalis [2]) [µg/mL] | MIC (Proteus mirabilis [3]) [µg/mL] | MIC (Bacillus subtilis [4]) [µg/mL] | MNTC at 48 h [5] [µg/mL] | MIC (Klebsiella pneumoniae [6]) [µg/mL] | MIC (Pseudomonas aeruginosa [7]) [µg/mL] | MIC (Acinetobacter baumannii [8]) [µg/mL] | CPE-inhibitory concentration (Human respirovirus 3) [µg/mL] | MIC (Escherichia coli [9]) [µg/mL] | MIC (Enterococcus faecalis [10]) [µg/mL] | MNTC at 48 h [11] [µg/mL] | MIC (Candida albicans) [µg/mL] | MIC (Bacillus subtilis [12]) [µg/mL] | MIC (Acinetobacter baumannii [13]) [µg/mL] | MIC (Candida parapsilosis) [µg/mL] | MIC (Proteus mirabilis [14]) [µg/mL] | MIC (Staphylococcus aureus) [µg/mL] | MIC (Pseudomonas aeruginosa [15]) [µg/mL] | MIC (Escherichia coli [16]) [µg/mL]
O=c1cc(CCl)oc(CN2CCN(Cc3ccc(Cl)c(Cl)c3)CC2)c1O | 8 (≈ 19.2 µM) | 16 (≈ 38.3 µM) | 64 (≈ 153 µM) | 1 (≈ 2.39 µM) | 0.4 | 4 (≈ 9.58 µM) | 4 (≈ 9.58 µM) | 8 (≈ 19.2 µM) | 0.05 | 4 (≈ 9.58 µM) | 128 (≈ 306 µM) | 0.8 | 4 (≈ 9.58 µM) | 2 (≈ 4.79 µM) | 16 (≈ 38.3 µM) | 8 (≈ 19.2 µM) | 16 (≈ 38.3 µM) | 128 (≈ 306 µM) | 16 (≈ 38.3 µM) | 8 (≈ 19.2 µM)
CC1(C)S[C@@H]2[C@H](NC(=O)[C@H](N)c3ccccc3)C(=O)N2[C@H]1C(=O)O [AMPICILLIN] | 2 (≈ 5.72 µM) | 0.5 (≈ 1.43 µM) | > 128 | 0.12 (≈ 0.343 µM) | – | > 128 | – | 2 (≈ 5.72 µM) | – | > 128 | > 128 | – | – | 0.5 (≈ 1.43 µM) | > 128 | – | 2 (≈ 5.72 µM) | > 128 | – | –
O=c1cc(CCl)oc(CN2CCN(C(c3ccccc3)c3ccc(Cl)cc3)CC2)c1O (configuration not stated) | 4 (≈ 8.71 µM) | 16 (≈ 34.8 µM) | 64 (≈ 139 µM) | 1 (≈ 2.18 µM) | 0.4 | 64 (≈ 139 µM) | 2 (≈ 4.35 µM) | 4 (≈ 8.71 µM) | 0.1 | 64 (≈ 139 µM) | 32 (≈ 69.7 µM) | 0.4 | 4 (≈ 8.71 µM) | 2 (≈ 4.35 µM) | 16 (≈ 34.8 µM) | 8 (≈ 17.4 µM) | 8 (≈ 17.4 µM) | 64 (≈ 139 µM) | 16 (≈ 34.8 µM) | 4 (≈ 8.71 µM)
C[C@H]1COc2c(N3CCN(C)CC3)c(F)cc3c(=O)c(C(=O)O)cn1c23.C[C@H]1COc2c(N3CCN(C)CC3)c(F)cc3c(=O)c(C(=O)O)cn1c23.O [LEVOFLOXACIN] | < 0.12 | 0.5 | 1 | – | – | – | – | 0.12 | – | – | 32 | – | – | – | 64 | – | < 0.12 | 128 | – | –
OC(Cn1cncn1)(Cn1cncn1)c1ccc(F)cc1F [FLUCONAZOLE] | – | – | – | – | – | – | – | – | – | – | – | – | 2 (≈ 6.53 µM) | – | – | 4 (≈ 13.1 µM) | – | – | – | –
CC(=O)C1(c2ccccc2)CCN(Cc2oc(CCl)cc(=O)c2O)CC1 | 8 (≈ 21.3 µM) | 64 (≈ 170 µM) | 64 (≈ 170 µM) | 1 (≈ 2.66 µM) | 0.4 | 64 (≈ 170 µM) | 4 (≈ 10.6 µM) | 4 (≈ 10.6 µM) | – | 64 (≈ 170 µM) | 128 (≈ 341 µM) | 0.4 | 4 (≈ 10.6 µM) | 2 (≈ 5.32 µM) | 16 (≈ 42.6 µM) | 8 (≈ 21.3 µM) | 16 (≈ 42.6 µM) | 128 (≈ 341 µM) | 16 (≈ 42.6 µM) | 8 (≈ 21.3 µM)
CC(C)(C)OC(=O)N1CCN(Cc2oc(CCl)cc(=O)c2O)CC1 | 8 (≈ 22.3 µM) | 8 (≈ 22.3 µM) | 64 (≈ 178 µM) | 1 (≈ 2.79 µM) | 0.8 | 64 (≈ 178 µM) | 4 (≈ 11.1 µM) | 8 (≈ 22.3 µM) | 0.2 | 64 (≈ 178 µM) | 128 (≈ 357 µM) | 0.4 | 4 (≈ 11.1 µM) | 2 (≈ 5.57 µM) | 16 (≈ 44.6 µM) | 8 (≈ 22.3 µM) | 16 (≈ 44.6 µM) | 128 (≈ 357 µM) | 16 (≈ 44.6 µM) | 8 (≈ 22.3 µM)
GENTAMICIN | – | – | – | – | – | – | – | – | – | – | – | – | – | – | – | – | – | – | 2 | –
